Reference: PubChem BioAssay
Inconclusive results are not listed.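 The calls were made as follows, unless noted: active = inhibition over a set limit, the all-compound mean plus 3 SD, in both replicate runs; inconclusive = over that limit in just one replicate run; inactive = at or under that limit in both runs.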

Key:
[1] = OD615 S. cerevisiae growth inhibition, permissive medium, pilot counter-assay, permissive growth control for S. cerevisiae lifespan shortening project (AID 705;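 active = growth inhibition above 25% in both replicates, a cutoff set 3 SD above the mean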); conditions: OD615, 24 h, at 10 µM, active compounds read high
How it was run: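 assay system = Saccharomyces cerevisiae strain carrying genetically modified DeaD replicative-lifespan system | technique = absorbance (optical density) at 615 nm | buffer or medium = permissive raffinose/galactose medium | timing = cells pre-grown 4 h, then 24 h compound exposure, 30 °C humidified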

[2] = Restrictive medium S. cerevisiae growth inhibition, OD615, pilot screen of yeast lifespan reduction project, restrictive growth control (AID 706;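 active = growth inhibition above a set limit, 3 SD over mean compound inhibition, in both replicates, cut at about 43% in these data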;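 also: modified DeaD lifespan yeast strain shifted to restrictive glucose medium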); conditions: OD615, 48 h, at 10 µM, active compounds read high
How it was run: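 System: modified S. cerevisiae. Buffer or medium: CSMM-D glucose medium. Incubation: 4 h pre-growth plus 48 h compound exposure, 30 °C. Detection: absorbance (optical density) measured at 615 nm.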

[3] = viability gain of MRP-1-high H69AR cells under doxorubicin, pilot screen, MRP-1 activator project, CellTiter-Glo, duplicate (AID 807;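 active = viability increase at or above a cutoff of the median across tested compounds plus 3 SD, cut at about 8.5% in these data, passing the limit was not always enough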;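 also: compound pretreatment 18-22 h then 72 h combined with doxorubicin; 0% = doxorubicin alone and 100% = vehicle without doxorubicin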); conditions: H69AR viability with doxorubicin, CellTiter-Glo luminescence; at 10 µM; active compounds read high
[4] = growth suppression of beta-catenin knockout HCT116, pilot screen, human colon tumor cells (AID 823;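 active = cell viability at or below a set limit in both duplicate runs, the limit being the all-compound median minus 4 SD, cut at about 23% in these data, passing the limit was not always enough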;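 also: 0% = wells killed by 20 µM Hyamine and 100% = untreated DMSO cell wells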); conditions: CellTiter-Glo, 60 h, at 10 µM, active compounds read low
[5] = growth suppression of PTEN-deleted HCT116, pilot screen, cell-based, HCT116 clonal line, CellTiter-Glo (AID 824;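 active = viability at or below 27.92% in each of two runs, the all-compound median minus 4 SD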;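 also: 0% = 20 µM Hyamine control and 100% = vehicle cell control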); conditions: 60 h, at 10 µM, active compounds read low
[6] = inhibitors of the yeast RAM network, pilot screen, dse1pr::URA3 reporter, 5-FOA selection (AID 869);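 also: 0% = DMSO wells with no growth and 100% = 10 µM 1-NA-PP1 with full growth; RAM network block rescues cells from 5-FOA so hits raise OD615 growth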; conditions: S. cerevisiae dse1pr::URA3 5-FOA growth, OD615, 2 d; at 10 µM; active compounds read high; strain carries analog-sensitive mutant Cbk1 kinase
[7] = RAM signaling pathway blockade in yeast – S. cerevisiae, Pdr1DBD-CYC8 efflux-inhibited sensitized strain, primary screen (AID 1298;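 active = RAM network inhibition above 8.4% in each of two replicates, 3 SD over the compound average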;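 also: 0% = DMSO untreated cells without growth and 100% = 10 µM 1-NA-PP1 full growth; higher means more yeast growth rescued from 5-FOA killing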); conditions: S. cerevisiae cbk1-as DSE1-URA3 strain, 5-FOA growth OD615, 2 d; at 50 µM; active compounds read high

CCCCNC(=O)c1ccc2c(c1)N(CC)C(=O)c1ccccc1S2(=O)=O
inactive: growth inhibition [1] -1.9% | growth inhibition [2] -1.83% | viability increase [3] 0.81% | viability [4] 93.8% | viability [5] 87.3% | inhibition [6] 0.255% | RAM network inhibition [7] -2.03%

COc1ccc(NC(=O)NCCN2CCN(c3cccc(Cl)c3)CC2)cc1
inactive: growth inhibition [1] 1.49% | growth inhibition [2] -5.71% | viability increase [3] -1.77% | viability [4] 76.9% | viability [5] 71.9% | inhibition [6] 0.88% | RAM network inhibition [7] 3.82%

Cc1ccc(O)c(N=CC2=C(O)c3ccccc3C2=O)c1
inactive: growth inhibition [1] -0.76% | growth inhibition [2] 5.53% | viability increase [3] -3.88% | viability [4] 61.6% | viability [5] 64.2% | inhibition [6] 1.85% | RAM network inhibition [7] 1.92%

Clc1ccc(Cn2cc(/C=N/n3cnnc3)c3ccccc32)cc1
inactive: growth inhibition [1] 9.77% | growth inhibition [2] 30.9% | viability increase [3] -7.71% | viability [4] 64.5% | viability [5] 62.3% | inhibition [6] 1.48% | RAM network inhibition [7] 3%

CCCNC(=O)CS(=O)Cc1nc(-c2cccc(OC)c2)oc1C (centres undefined)
inactive: growth inhibition [1] -6.84% | growth inhibition [2] -0.045% | viability increase [3] -2.3% | viability [4] 96.6% | viability [5] 95.2% | inhibition [6] 1.2% | RAM network inhibition [7] -0.38%

CC(=O)Nc1ccc(S(=O)(=O)N2CCN(CCC#N)CC2)cc1
inactive: growth inhibition [1] -4.55% | growth inhibition [2] 6.44% | viability increase [3] 0.85% | viability [4] 111% | viability [5] 97.1% | inhibition [6] 1.86% | RAM network inhibition [7] 0.19%

COc1cc(OC)c(NC2c3ccccc3C(=O)N2c2cc(C)ccn2)cc1Cl (centres undefined)
inactive: growth inhibition [1] -11.7% | growth inhibition [2] -3.74% | viability increase [3] 0.48% | viability [4] 92.9% | viability [5] 84.2% | inhibition [6] 0% | RAM network inhibition [7] 6.68%

N#Cc1c(-c2ccco2)c2c([nH]c1=S)CCCC2
inactive: growth inhibition [1] 6.88% | growth inhibition [2] -0.73% | viability increase [3] -3.4% | viability [4] 105% | viability [5] 93.8% | inhibition [6] 1.57% | RAM network inhibition [7] 1.82%

O=c1nc2s/c(=C\c3ccco3)c(=O)n2nc1Cc1ccccc1
inactive: growth inhibition [1] -15.4% | growth inhibition [2] -3.2% | viability increase [3] -2.41% | viability [4] 97.7% | viability [5] 94.8% | inhibition [6] 2.04% | RAM network inhibition [7] 4.31%

CN(C)C(=O)Nc1cnc2ccccc2c1
inactive: growth inhibition [1] 0.64% | growth inhibition [2] -11.9% | viability increase [3] -0.11% | viability [4] 104% | viability [5] 99.3% | inhibition [6] 1.16% | RAM network inhibition [7] 1.97%

COc1cccc(-n2c(=O)[nH]cc(C(=O)Nc3ccc4c(c3)OCCO4)c2=O)c1
inactive: growth inhibition [1] -8.56% | growth inhibition [2] -1.22% | viability increase [3] -1.26% | viability [4] 105% | viability [5] 101% | inhibition [6] 3.17% | RAM network inhibition [7] 5.22%

Cc1cc(C)cc(N(CC(=O)NCC2CCCO2)S(=O)(=O)c2c(C)noc2C)c1 (centres undefined)
inactive: growth inhibition [1] -12.5% | growth inhibition [2] -8.86% | viability increase [3] -1.25% | viability [4] 102% | viability [5] 90.5% | inhibition [6] 2.89% | RAM network inhibition [7] 1.84%

O=C(NCC1COc2ccccc2O1)C1C2C=CC3(CN(Cc4ccccc4Cl)C(=O)C13)O2 (centres undefined)
inactive: growth inhibition [1] -6.06% | growth inhibition [2] -7.88% | viability increase [3] -1% | viability [4] 84.2% | viability [5] 84% | inhibition [6] 1.02% | RAM network inhibition [7] 0%

CCN(CC)S(=O)(=O)c1cc(C(=O)Oc2ccccc2OC)ccc1OC
inactive: growth inhibition [1] 4.58% | growth inhibition [2] 2.38% | viability increase [3] -0.11% | viability [4] 86.1% | viability [5] 85.6% | inhibition [6] 1.38% | RAM network inhibition [7] 3.93%

CCCCNC(=O)CCCn1c(=O)[nH]c2ccc(Br)cc2c1=O
inactive: growth inhibition [1] -13% | growth inhibition [2] -18% | viability increase [3] -0.78% | viability [4] 97.9% | viability [5] 92.7% | inhibition [6] 0.635% | RAM network inhibition [7] 1.08%

CC1(C)CC(=O)C2(CC3=C(CC(C)(C)CC3=O)O2)C(=O)C1
inactive: growth inhibition [1] -4.3% | growth inhibition [2] 0.72% | viability increase [3] 0.2% | viability [4] 94.7% | viability [5] 97.1% | inhibition [6] 1.96% | RAM network inhibition [7] 1.77%

CCN(CC)CCCNC(=O)c1cc2c(=O)n(C)c3ccccc3c2n1C
inactive: growth inhibition [1] -6.05% | growth inhibition [2] -3.57% | viability increase [3] -6.34% | viability [4] 55.8% | viability [5] 58.4% | inhibition [6] -0.125% | RAM network inhibition [7] 2.21%

CCOc1cccc(NC(=O)c2ccc(S(=O)(=O)N(C)C)cc2)c1
inactive: growth inhibition [1] -7.19% | growth inhibition [2] -8.01% | viability increase [3] -2.48% | viability [4] 98.6% | viability [5] 92.4% | inhibition [6] 0.83% | RAM network inhibition [7] 6%

CCOC(=O)C1CCN(C(c2cccc(OC)c2)c2sc3nc(C)nn3c2O)CC1 (centres undefined)
inactive: growth inhibition [1] -2.67% | growth inhibition [2] -6.39% | viability increase [3] -1.96% | viability [4] 94.2% | viability [5] 95.9% | inhibition [6] 0.11% | RAM network inhibition [7] -0.51%

COc1ccc(OC)c(C2C(C(N)=O)=C(C)Nc3nc(CCCO)nn32)c1 (centres undefined)
inactive: growth inhibition [1] -12.9% | growth inhibition [2] -20.6% | viability increase [3] 0.09% | viability [4] 97.3% | viability [5] 95.6% | inhibition [6] 1.61% | RAM network inhibition [7] 5.21%

O=C(CSc1oc(-c2ccco2)nc1S(=O)(=O)c1ccc(F)cc1)NCC1CCCO1 (centres undefined)
inactive: growth inhibition [1] -6.81% | growth inhibition [2] 0.32% | viability increase [3] -1.31% | viability [4] 101% | viability [5] 106% | inhibition [6] 0.295% | RAM network inhibition [7] 3.81%

CCCn1c(N2CCN(Cc3cccc(C)c3)CC2)nc2c1c(=O)[nH]c(=O)n2C
inactive: growth inhibition [1] 5.6% | growth inhibition [2] 2.15% | viability increase [3] -5.06% | viability [4] 89.3% | viability [5] 82.8% | inhibition [6] 1.34% | RAM network inhibition [7] 2.5%

N#Cc1nc(-c2ccc(F)cc2)oc1NCc1ccccc1
inactive: growth inhibition [1] -11.9% | growth inhibition [2] 2.85% | viability increase [3] 0.89% | viability [4] 105% | viability [5] 95.7% | inhibition [6] 1.36% | RAM network inhibition [7] 1.07%

Cn1c(C(=O)N2CCN(c3ccc(Cl)cc3)CC2)cc2c(=O)n(C)c3ccccc3c21
inactive: growth inhibition [1] -9.61% | growth inhibition [2] 2.92% | viability increase [3] -0.43% | viability [4] 93% | viability [5] 90.6% | inhibition [6] 2.57% | RAM network inhibition [7] 2.59%

O=C(c1ccccc1)n1nc(-c2ccccc2)nc1NCc1ccco1
inactive: growth inhibition [1] -15.5% | growth inhibition [2] -17% | viability increase [3] 0.43% | viability [4] 96.7% | viability [5] 98.1% | inhibition [6] 2.25% | RAM network inhibition [7] 6.58%

CC(O)CSc1nc2c(c(=O)n(C)c(=O)n2C)n1CCCc1ccccc1 (centres undefined)
inactive: growth inhibition [1] -7.62% | growth inhibition [2] -5.55% | viability increase [3] 0.66% | viability [4] 101% | viability [5] 96% | inhibition [6] 1.14% | RAM network inhibition [7] 5.17%

Cc1nc(Sc2nnnn2-c2ccccc2)c(C#N)c(C)c1C
inactive: growth inhibition [1] -13.8% | growth inhibition [2] -9.12% | viability increase [3] -2.52% | viability [4] 108% | viability [5] 97% | inhibition [6] 2.97% | RAM network inhibition [7] 9.98%

COc1cccc2cc(C(=O)N3CCC(C)CC3)c(=O)oc12
inactive: growth inhibition [1] -2.37% | growth inhibition [2] -3.85% | viability increase [3] -0.12% | viability [4] 96.8% | viability [5] 90.5% | inhibition [6] 1.17% | RAM network inhibition [7] 4.51%

CSc1nnc(Cn2c(=O)sc3ccccc32)n1-c1ccccc1C
inactive: growth inhibition [1] -14.4% | growth inhibition [2] -4% | viability increase [3] -2.05% | viability [4] 97.2% | viability [5] 96.7% | inhibition [6] 1.73% | RAM network inhibition [7] 2.76%

Cc1nc2ccccc2c2oc(C(=O)N3CCc4ccccc4C3)cc12
inactive: growth inhibition [1] -17.8% | growth inhibition [2] -23.5% | viability increase [3] -3.07% | viability [4] 73.1% | viability [5] 72.5% | inhibition [6] 1.98% | RAM network inhibition [7] 3.91%

COc1ccc(OC)c2sc(NC(=O)c3ccc(S(=O)(=O)N(C)C)cc3)nc12
inactive: growth inhibition [1] -19.3% | growth inhibition [2] -17.2% | viability increase [3] -5.45% | viability [4] 72.9% | viability [5] 68.9% | inhibition [6] 3.56% | RAM network inhibition [7] 6.48%

CCc1ccc(-n2c(O)cnc2Nc2nc(C)cc(C)n2)cc1
inactive: growth inhibition [1] -7.38% | growth inhibition [2] -12.2% | viability increase [3] 1.61% | viability [4] 103% | viability [5] 103% | inhibition [6] 0.325% | RAM network inhibition [7] 3.23%
